Source: PMC5509056 (FEBS letters, 2017)

How the values were obtained:
[1] = tested on: rat hippocampus membranes; test: Agonist-stimulated [^35S]GTPγS binding in rat hippocampus membranes; assay type: biochemical, rat (Wistar)
[2] = tested on: supraoptic nucleus (SON) neurons; μ receptor; test: Whole cell patch clamp, evoked outward / holding current in SON neurons; assay type: cell-based, rat (Sprague Dawley); conditions: for holding current response in SON: 1 μM, six cells in the SON
[3] = tested on: suprachiasmatic nucleus (SCN) cells; test: Spontaneous firing rate; assay type: cell-based, rat (Sprague Dawley); conditions: 1 μM, six cells in the SCN
Procedure, shortened: (§1)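 Coronal hypothalamic slices (250 μm) came from halothane-anaesthetised 20–24-day-old rats, cut in ice-cold sucrose ACSF and warmed to 35°C over 30 min. Slices were held submerged in 32°C ACSF (MgCl2 1.2, CaCl2 2.4 mM) gassed with 95% O2/5% CO2. Neurons were visualised by IR-DIC and patched with 5–8 MΩ pipettes (K-gluconate internal, pH 7.2) for whole-cell current and/or voltage clamp.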

[4] = tested on: rostral supraoptic nucleus (SON) cells; test: Spontaneous firing rate; assay type: cell-based, rat (Sprague Dawley); conditions: 1 μM, six cells in the SON
Procedure, shortened: as §1

[5] = tested on: suprachiasmatic nucleus (SCN) cells; test: Whole cell patch clamp, holding current in SCN neurons; assay type: cell-based, rat (Sprague Dawley); conditions: 1 μM, six cells in the SCN
[6] = tested on: mu-opioid receptor (MOR); conditions: endomorphins EM1 and EM2; ref [5], [6], [7]; cited from earlier work

Molecule	SFR response in SCN [3]	SFR response in SON [4]	holding current response in SON [2]	holding current response in SCN [5]	binding affinity and selectivity to MOR (in words) [6]	also measured
C=CCN1CC[C@]23c4c5ccc(O)c4O[C@H]2C(=O)CC[C@@]3(O)[C@H]1C5 [naloxone, reference compound]						inhibition of agonist effect of Mx-1 in promoting incorporation of γ-GTP ([1]; naloxone saturating concentrations (10 μM) with Mx-1): inhibited the agonist effect of Mx-1
CTOP [reference compound]						Mx-1 evoked current amplitude in presence of CTOP ([2]; CTOP 100 nM added to bath with 100 nM Mx-1, six SON neurons): 3.8 ± 2.0 pA
NH2-PPPRSPYSGKGLGPGNLLHSALLPIHCICLC-COO^- [Mx-3]	no measurable difference	no measurable difference	no measurable difference	no measurable difference		agonist-stimulated activity of Mx-3 compared with Mx-1 ([1]; [^35S]GTPγS, rat hippocampus membranes, comparison with Mx-1, discussion): greater than that displayed by Mx-1; [^35S]GTPγS binding at high concentrations (decrease) ([1]; high concentrations, for Mx-1: 1.2, 2.4 and 4.8 μM): not observed
NH2-TSRTDGTQS-COO^- [Mx-2]	no measurable difference	no measurable difference	no measurable difference	no measurable difference		
Tyr-Pro-Phe-Phe-NH2 [EM2]					high binding affinity and selectivity to the mu-opioid receptor	
Tyr-Pro-Trp-Phe-NH2 [EM1]					high binding affinity and selectivity to the mu-opioid receptor	
